Results taken from ChEMBL document CHEMBL4049439, “Synthesis and Characterization of Tetrahydropyran-Based Bacterial Topoisomerase Inhibitors with Antibacterial Activity against Gram-Negative Bacteria” (J Med Chem, 2017).
Values after ≈ are worked out from the molar mass of the structure shown. Active and inactive are the calls of the source. The rule behind the calls is not given here.

Tests used:
[1] = test system: Acinetobacter baumannii; assay: Antibacterial activity against fluoroquinolone-resistant Acinetobacter baumannii T6474 by CLSI broth microdilution method; assay type: functional
[2] = Inhibition of wild-type Acinetobacter baumannii DNA gyrase supercoiling activity using relaxed pBR322 DNA as substrate by ethidium bromide based agarose gel electrophoresis
[3] = test system: Enterococcus faecalis; assay: Antibacterial activity against Enterococcus faecalis by CLSI broth microdilution method; assay type: functional
[4] = test system: Klebsiella pneumoniae; assay: Antibacterial activity against Klebsiella pneumoniae by CLSI broth microdilution method; assay type: functional
[5] = test system: Mus musculus; assay: Dose normalized AUC in NMRI mouse at 120 mg/kg, sc by LC-MS/MS analysis; assay type: ADME, organism-based; details: in vivo
How it was run: (§1)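 Mice dosed iv at 10 mg/kg or sc at 120 mg/kg. AUC normalized to dose (μg·h/(mL·dose)). Unbound AUC derived using fraction unbound. Clearance, Vdss and terminal half-life also derived.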

[6] = Fraction unbound in NMRI mouse plasma at 120 mg/kg, sc by rapid equilibrium dialysis; assay type: ADME, organism-based; how it was run: as §1
[7] = test system: Mus musculus; assay: Dose normalized unbound AUC in NMRI mouse at 120 mg/kg, sc by LC-MS/MS analysis; assay type: ADME, organism-based; details: in vivo; how it was run: as §1
[8] = Apparent clearance in NMRI mouse at 120 mg/kg, sc by LC-MS/MS analysis; assay type: ADME, organism-based; details: in vivo; how it was run: as §1
[9] = Terminal half-life in NMRI mouse at 120 mg/kg, sc by LC-MS/MS analysis; assay type: ADME, organism-based; details: in vivo, read-out: beta t1/2 (converted); how it was run: as §1
[10] = test system: Rattus norvegicus; assay: Dose normalized unbound AUC in Wistar rat at 10 mg/kg, iv by LC-MS/MS analysis; assay type: ADME, organism-based; details: in vivo
How it was run: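 Rats dosed iv at 10 mg/kg or 1 mg/kg. Dose-normalized AUC (μg·h/(mL·dose)) and its unbound counterpart derived via fraction unbound. Clearance, unbound clearance, Vdss and half-life also derived.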

[11] = Clearance in dog at 1 mg/kg, iv by LC-MS/MS analysis; assay type: ADME, organism-based, Canis lupus familiaris; details: in vivo
How it was run: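 Dogs given 1 mg/kg iv. Clearance (mL/min/kg) and half-life (h) derived from plasma profiles.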

[12] = test system: Escherichia coli; assay: Antibacterial activity against Escherichia coli ATCC 25922 by CLSI broth microdilution method; assay type: functional
[13] = test system: Escherichia coli; assay: Antibacterial activity against Escherichia coli ATCC 25922 infected in cyclophosphamide-induced neutropenic NMRI mouse model assessed as reduction in colony forming units in thighs at 120 mg/kg, sc treated 2 hrs post infection measured 5.5 hrs post dose; assay type: functional, organism-based
How it was run: (§2)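 Neutropenic murine thigh infection with an E. coli strain, compound given subcutaneously. Thigh CFU counted 7.5 h post-infection (5.5 h post-treatment). Net change expressed relative to CFU at treatment start.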

[14] = test system: Escherichia coli; assay: Antibacterial activity against Escherichia coli ATCC 25922 infected in cyclophosphamide-induced neutropenic NMRI mouse model assessed as log reduction in colony forming units in thighs at 360 mg/kg, sc treated 2 hrs post infection measured 5.5 hrs post dose; assay type: functional; how it was run: as §2
[15] = test system: Cavia porcellus; assay: Cardiotoxicity in Dunkin-Hartley guinea pig assessed as free plasma concentration causing effect on QRS interval administered as iv at 3 mg/kg for first 20 mins of infusion followed by 10 mg/kg for second 20 mins of infusion followed by 30 mg/kg for third 20 mins of infusion by LC-MS/MS analysis; assay type: toxicity, organism-based; details: in vivo
How it was run: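 Anesthetized guinea pigs received 3, 10 and 30 mg/kg iv over three consecutive 20 min periods. MAP, HR and ECG intervals (PR, QRS, RR, QT) recorded continuously. Blood drawn at the end of each period for drug levels. Value is the lowest plasma concentration differing from vehicle-treated animals. Free level uses unbound fraction from rapid equilibrium dialysis of guinea pig plasma.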

[16] = Fraction unbound in Dunkin-Hartley guinea pig plasma administered as iv at 3 mg/kg for first 20 mins of infusion followed by 10 mg/kg for second 20 mins of infusion followed by 30 mg/kg for third 20 mins of infusion by rapid equilibrium dialysis; assay type: ADME, organism-based, Cavia porcellus
[17] = test system: Escherichia coli; assay: Antibacterial activity against wild-type Escherichia coli MG1655 by CLSI broth microdilution method; assay type: functional; details: K-12 substr. MG1655
How it was run: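 MIC (μg/mL) determined on wild-type E. coli MG1655, the parent of isogenic strains with truncated LPS or deleted TolC or AcrAB efflux.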

[18] = test system: Escherichia coli; assay: Antibacterial activity against Escherichia coli MG1655 harboring rfac deletion mutant by CLSI broth microdilution method; assay type: functional; details: K-12 substr. MG1655
How it was run: (§3)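 MIC (μg/mL) measured against engineered derivatives of E. coli MG1655. ΔrfaC has truncated LPS (raised permeability). ΔtolC lacks the outer-membrane TolC efflux component. ΔacrAB lacks the AcrAB efflux system of the cytoplasmic membrane.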

[19] = test system: Escherichia coli; assay: Ratio of MIC for wild-type Escherichia coli MG1655 to MIC for Escherichia coli MG1655 harboring rfac deletion mutant; assay type: functional, K-12 substr. MG1655
How it was run: (§4)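 Fold change in MIC for each MG1655 derivative (ΔacrAB, ΔrfaC, ΔtolC) relative to the MIC measured on wild-type E. coli MG1655, with both MICs in μg/mL.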

[20] = test system: Escherichia coli; assay: Antibacterial activity against Escherichia coli MG1655 harboring tolC deletion mutant by CLSI broth microdilution method; assay type: functional; details: K-12 substr. MG1655; how it was run: as §3
[21] = test system: Escherichia coli; assay: Ratio of MIC for wild-type Escherichia coli MG1655 to MIC for Escherichia coli MG1655 harboring tolC deletion mutant; assay type: functional, K-12 substr. MG1655; how it was run: as §4
[22] = test system: Escherichia coli; assay: Antibacterial activity against Escherichia coli MG1655 harboring AcrAB deletion mutant by CLSI broth microdilution method; assay type: functional; details: K-12 substr. MG1655; how it was run: as §3
[23] = test system: Escherichia coli; assay: Ratio of MIC for wild-type Escherichia coli MG1655 to MIC for Escherichia coli MG1655 harboring AcrAB deletion mutant; assay type: functional, K-12 substr. MG1655; how it was run: as §4
[24] = Solubility of the compound at pH 1 to 9; assay type: physicochemical; details: buffer
[25] = Fraction unbound in NMRI mouse at 10 mg/kg, iv by rapid equilibrium dialysis; assay type: ADME, organism-based; details: plasma; how it was run: as §1
[26] = test system: Mus musculus; assay: Dose normalized unbound AUC in NMRI mouse at 10 mg/kg, iv by LC-MS/MS analysis; assay type: ADME, organism-based; details: in vivo; how it was run: as §1
[27] = Volume of distribution at steady state in NMRI mouse at 10 mg/kg, iv by LC-MS/MS analysis; assay type: ADME, organism-based; details: in vivo, read-out: Vdss
How it was run: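 Mice received a single dose of 10 mg/kg intravenously, or 120 mg/kg subcutaneously for one compound. Clearance, Vdss, half-life, unbound fraction and dose-normalized AUC were derived from plasma exposure.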

[28] = Terminal half-life in NMRI mouse at 10 mg/kg, iv by LC-MS/MS analysis; assay type: ADME, organism-based; details: in vivo, read-out: beta t1/2 (converted); how it was run: as §1
[29] = test system: Staphylococcus aureus; assay: Antibacterial activity against methicillin-sensitive Staphylococcus aureus A-1178 infected in cyclophosphamide-induced neutropenic NMRI mouse model assessed as log reduction in colony forming units in thighs at 40 mg/kg, sc treated 2 hrs post infection measured 22 hrs post dose; assay type: functional
How it was run: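 Neutropenic mouse thigh model infected with a methicillin-sensitive S. aureus strain, subcutaneous dosing. Thigh CFU measured 24 h post-infection (22 h post-treatment). Net log reduction given against CFU at treatment start.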

[30] = Ratio of AUC in NMRI mouse to MIC for methicillin-sensitive Staphylococcus aureus A-1178 infected in cyclophosphamide-induced neutropenic NMRI mouse model at 40 mg/kg/day

**Q.** What does the source list for COc1ccc2ccc(=O)n(C[C@H](N)[C@@H]3CC[C@@H](NCc4ccc5c(n4)NC(=O)CO5)CO3)c2n1?
**A.** MIC [1]: 1 µg/mL (≈ 2.08 µM); IC50 [2]: 0.125 µM; MIC [3]: 1 µg/mL (≈ 2.08 µM); MIC [4]: 8 to 16 µg/mL (≈ 16.6 to 33.3 µM); AUC/dose [5]: 186 µg·h/mL; fraction unbound [6]: 0.369; fAUC/dose [7]: 68.6 µg·h/mL; CL/F [8]: 86 mL/min/kg; half-life [9]: 5.2 h; fAUC/dose [10]: 34 µg·h/mL; clearance [11]: 45 mL/min/kg; MIC [12]: 0.25 µg/mL (≈ 0.52 µM); Activity [13]: inactive; Activity [14]: 2 log10CFU; Cp(f) [15]: 2700 nM; fraction unbound at 20 min [16]: 0.54

**Q.** Which MIC [1] does the source give for COc1ccc2ncc(F)c(C[C@H](N)[C@@H]3CC[C@@H](NCc4ccc5c(n4)NC(=O)CO5)CO3)c2n1 here?
**A.** 0.125 µg/mL (≈ 0.259 µM)

**Q.** And the IC50 [2]?
**A.** 0.125 µM

**Q.** And the MIC [17]?
**A.** 0.063 µg/mL (≈ 0.131 µM)

**Q.** What about the MIC [18] of the same compound?
**A.** 0.031 µg/mL (≈ 0.0642 µM)

**Q.** What about the Ratio [19] of the same compound?
**A.** 2

**Q.** And the MIC [20]?
**A.** 0.008 µg/mL (≈ 0.0166 µM)

**Q.** And the Ratio [21]?
**A.** 8

**Q.** What about the MIC [22] of the same compound?
**A.** 0.008 µg/mL (≈ 0.0166 µM)

**Q.** What about the Ratio [23] of the same compound?
**A.** 8

**Q.** What about the solubility [24] of the same compound?
**A.** > 100 µg/mL

**Q.** And the MIC [3]?
**A.** 0.25 µg/mL (≈ 0.518 µM)

**Q.** And the MIC [4]?
**A.** 1 to 4 µg/mL (≈ 2.07 to 8.29 µM)

**Q.** What about the fraction unbound [25] of the same compound?
**A.** 0.15

**Q.** And the fAUC/dose [26]?
**A.** 35.4 µg·h/mL

**Q.** And the Vd [27]?
**A.** 12.3 L/kg

**Q.** And the half-life [28]?
**A.** 5.6 h

**Q.** And the fAUC/dose [10]?
**A.** 29 µg·h/mL

**Q.** And the Activity [29]?
**A.** >2.5 log10CFU

**Q.** What about the RatioAUC/MIC [30] of the same compound?
**A.** 23.5

**Q.** And the “Cp(f)” value [15]?
**A.** 1800 nM

**Q.** And the fraction unbound at 20 min [16]?
**A.** 0.33
